Assay results pooled from the literature.
Compare with care: the assays were run in different laboratories.
Cell line: K562

| SMILES | effect on | mode | method | time | notes | IC50 |
| --- | --- | --- | --- | --- | --- | --- |
| c1ccc(-c2n[nH]cc2-c2ccnc(-c3ccc(OCCn4ccnc4)cc3)c2)nc1 | cell growth or viability |  | XTT | 72 h |  | 20000 nM |
| CC(C)(C)SCCCC1=CC2C=CC=CC1C2C1CCCCC1=O (centres unmarked) | cell growth or viability |  | flow cytometry |  |  | 28 nM |
| CC(=O)O[C@H](C)C(=O)CCCCCCC(=O)Nc1ccccc1 | cell growth or viability |  | thymidine uptake |  |  | > 100000 nM |
| O=C1NCCc2[nH]c(-c3ccncc3)cc21 | cell growth or viability |  |  |  |  | > 10000 nM |
| COc1cc(C=NNc2ncnc3c2cnn3-c2ccccc2)ccc1O | cell growth or viability |  | XTT | 72 h |  | 3240 nM |
| CC(=O)O[C@@H]1OC=C2[C@@H](OC(C)=O)C[C@H]3[C@]4(C)CC[C@H]5C(C)(C)CCC[C@]5(C)[C@H]4C[C@@H](O)[C@]3(C)[C@H]21 | NF-κB activity | inhibitor | luciferase |  | TNF-stimulated | 6000 nM |
| N[C@@H](CC(=O)N1CCN(C(c2ccc(F)cc2)c2ccc(F)cc2)CC1)C(=O)N1Cc2ccccc2C1 | cell growth or viability |  | ATP luminescence | 48 h |  | 40800 nM |
| O=C1CCCCC1C1C2C=CC=CC1C(CCCCOC1CCCCO1)=C2 (centres unmarked) | cell growth or viability |  | flow cytometry |  |  | 27 nM |
| CCCCN(Cc1ccc(C(=O)NO)cc1)C(=O)Nc1ccccc1 | cell growth or viability |  | ATP luminescence | 72 h |  | 2260 nM |
| COc1ccc(/C=C\c2cc(OC)c(OC)c(OC)c2)cc1O | cell growth or viability |  |  |  |  | 5 nM |
| COc1cc(Nc2nccc(-c3cnn4nc(OC)ccc34)n2)cc(C(F)(F)F)c1 | cell growth or viability |  | ATP luminescence |  |  | 260 nM |
| N#CCCC1=CC2C=CC=CC1C2C1CCCCC1=O (centres unmarked) | cell growth or viability |  | flow cytometry |  |  | 57 nM |
| CN1c2ccccc2C(=O)N2[C@H](C(=O)Nc3ccc(C(=O)Nc4ccccc4N)cc3)Cc3c([nH]c4ccccc34)[C@@H]12 | cell growth or viability |  |  |  |  | 1900 nM |
| N#CCCCC1=CC2C=CC=CC1C2C1CCCCC1=O (centres unmarked) | cell growth or viability |  | flow cytometry |  |  | 31 nM |
| CC[C@@H](C)[C@H](N)C(=O)N1Cc2ccccc2C1 | cell growth or viability |  | ATP luminescence |  |  | > 60000 nM |
| CCCCCC/C=C1\CC2C=CC=CC1C2C1CCCCC1=O (centres unmarked) | cell growth or viability |  | flow cytometry |  |  | 17 nM |
| CCCON(Cc1ccc(C(=O)NO)cc1)C(=O)Nc1ccc(N(C)C)cc1 | cell growth or viability |  | ATP luminescence | 72 h |  | 7680 nM |
